Bioassay records as filed in PubChem.
KDM4C inh: inhibitors of GASC-1 (KDM4C) histone demethylase, primary screen, biochemical, single concentration HTS; Lysine-specific demethylase 4C (Homo sapiens), Q9H3R0; GST-KDM4C 2-372, H3K9me3 peptide, LANCE TR-FRET; inhibition, % at 12.5 µM; hit rate 0.15% among 96,000; AID 720574, 2013;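 active = mean replicate inhibition above about 25%, with at least 55% of replicates also reaching it, limit read from the data, passing the limit was not always enough; inconclusive = only one of those two conditions met; inactive = neither condition met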
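Test system: N-terminal GST-fused human GASC-1 (KDM4C) fragment, residues 2-372; quantity: GASC-1 enzyme at 10 nM final in reaction; dosing: single dose; schedule: 30 min demethylation and 1 h detection at room temperature; signal: LANCE TR-FRET, excitation 340 nm, emissions 618 and 671 nm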
T cruzi growth-1: T. cruzi intracellular proliferation inhibitors, primary screen, cell-based, beta-gal Tulahuen parasites, NIH3T3 host, luminescence | inhibition, % at 8.34 µM | T. cruzi beta-gal in NIH3T3, GalScreen luminescence, 90 h | AID 624255, 2012 | hit rate 5.9% among 77,000;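 active = mean inhibition above about 93%, with at least 55% of replicates each passing it, limit read from the data, passing the limit was not always enough; inconclusive = only one of those two conditions holds; inactive = neither condition holds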
IDH1 R132H inh: inhibitors of IDH1 R132H reductase, primary screen, biochemical, plate reader, single point; Isocitrate dehydrogenase [NADP] cytoplasmic (Homo sapiens), O75874; diaphorase/resazurin fluorescence, 60 min; inhibition, % at 10 µM; hit rate 0.18% among 70,000; AID 624101, 2012; in the data active = inhibition above about 34%; inconclusive = no clear call, values can overlap the other calls; inactive = below about 11%;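 note: 0% = DMSO and 100% = no enzyme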
Target sequence (O75874 whole entry R132H): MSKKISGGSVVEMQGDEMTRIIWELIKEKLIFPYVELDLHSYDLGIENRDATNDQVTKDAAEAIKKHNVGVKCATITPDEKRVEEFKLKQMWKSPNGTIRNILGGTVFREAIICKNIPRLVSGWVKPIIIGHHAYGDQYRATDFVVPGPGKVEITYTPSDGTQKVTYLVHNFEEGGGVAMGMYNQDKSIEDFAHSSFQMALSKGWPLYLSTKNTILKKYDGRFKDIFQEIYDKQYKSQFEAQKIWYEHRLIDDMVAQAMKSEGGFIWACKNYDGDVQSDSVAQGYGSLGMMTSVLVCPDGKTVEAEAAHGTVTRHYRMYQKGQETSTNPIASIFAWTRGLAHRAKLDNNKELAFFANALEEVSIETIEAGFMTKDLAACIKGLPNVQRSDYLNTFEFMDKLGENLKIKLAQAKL
T cruzi growth-2: T. cruzi intracellular proliferation inhibitors, confirmation, cell-based, NIH3T3 host, beta-gal parasite, luminescence, cherry-pick | shares compounds with T cruzi growth-1 | T. cruzi beta-gal in NIH3T3, GalScreen luminescence, 90 h | inhibition, % at 8.35 µM | hit rate 72% among 5,600 | AID 651739, 2012;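 active = mean replicate inhibition above about 95% and at least 55% of replicates individually reaching it, limit read from the data; inconclusive = only one of the two criteria is met; inactive = neither criterion is met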
T cruzi growth-3: inhibitors of intracellular T. cruzi replication, confirmation, NIH3T3 host cells, beta-gal parasites, cherry-pick, set 2; shares compounds with T cruzi growth-1; T. cruzi beta-gal in NIH3T3, GalScreen luminescence, 90 h; inhibition, % at 2.09 µM; hit rate 21% among 5,600;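 active = mean inhibition above about 95%, with at least 55% of replicates also reaching it, limit read from the data; inconclusive = meets just one of the two conditions; inactive = meets neither condition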;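 note: plate controls were neutral control median for no effect and positive control median for full effect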
NIH3T3 tox: cytotoxicity in mouse NIH/3T3 fibroblasts, confirmation, cytotoxicity control for T. cruzi proliferation inhibitor project, cell-based, cherry-pick, single point | shares compounds with T cruzi growth-1 | AID 651742, 2012 | cytotoxicity (signal decrease), % at 8.35 µM | hit rate 14% among 5,600 | NIH/3T3 viability, CellTiter-Glo ATP luminescence, 90 h;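 active = mean signal decrease across replicates above about 35% based on untreated-well scatter, with enough replicates individually passing, limit read from the data; inconclusive = no rule stated though some were filed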;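 note: 0% = median of neutral control wells and 100% = median of positive control wells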
NIH3T3 tox 2: NIH/3T3 fibroblast cytotoxicity, confirmation, cytotoxicity control, cell-based, cherry-pick, single point, set 2; NIH/3T3 viability, CellTiter-Glo ATP luminescence, 90 h; hit rate 56% among 5,600; shares compounds with T cruzi growth-1; AID 651744, 2012; inhibition, % at 24.9 µM;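 active = mean loss of cell viability signal at or above a set limit, and enough replicates individually reaching it; inconclusive = meets only the mean limit or only the replicate share; inactive = meets neither condition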;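 note: 0% = median of neutral control wells and 100% = median of positive control wells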
The depositor's hits bear a star; ? = inconclusive; nt = not tested or not shown. The entries come from a sample that favours hits as a whole.

SMILES	KDM4C inh	T cruzi growth-1	IDH1 R132H inh	T cruzi growth-2	T cruzi growth-3	NIH3T3 tox	NIH3T3 tox 2
C[C@@H]1CCCCO[C@@H](CN(C)C(=O)Nc2cccc3ccccc23)[C@@H](C)CN([C@@H](C)CO)C(=O)c2cc(NC(=O)Nc3cccc4ccccc34)ccc2O1	0	26	nt	nt	nt	nt	nt
COc1cc(Br)cc2cc(C(=O)NCCCN3CCOCC3)c(=O)oc12	nt	nt	-1	nt	nt	nt	nt
C[C@@H]1CN([C@H](C)CO)C(=O)c2cc(C#CCN(C)C)cnc2O[C@H]1CN(C)Cc1ccccc1	nt	-113	-1	nt	nt	nt	nt
C/C=C/c1ccc2c(c1)O[C@@H](CN(C)Cc1ccncc1)[C@@H](C)CN([C@H](C)CO)S2(=O)=O	15	103*	0	96*	94	19	57*
CCC(Sc1nc2ccccc2s1)C(=O)Nc1ccc(Br)cc1 (configuration not stated)	nt	nt	0	nt	nt	nt	nt
Cc1ccc(S(=O)(=O)N(C)C[C@H]2OCCCC[C@@H](C)Oc3ccc(NC(=O)NC4CCCCC4)cc3C(=O)N([C@@H](C)CO)C[C@H]2C)cc1	-1	100*	nt	108*	31	-6	-54
COc1ccc(NC(=O)N(C)C[C@@H]2Oc3cc(-c4ccc(C)cc4)ccc3S(=O)(=O)N([C@@H](C)CO)C[C@@H]2C)cc1	-2	104*	0	115*	70	?	43*
COc1ccccc1NC(=O)N1CCCCN2[C@H](CO)[C@H](c3ccc(C#Cc4ccccc4)cc3)[C@H]2C1	-3	58	nt	nt	nt	nt	nt
COCC(=O)N1CCCCN2[C@H](C1)[C@H](c1ccc(C#Cc3ccc(OC)cc3)cc1)[C@@H]2CO	-1	105*	nt	95*	36	20	89*
O=C(COc1cc(Cl)c(Cl)cc1Cl)Nc1ccccc1[N+](=O)[O-]	nt	nt	0	nt	nt	nt	nt
C/C=C/c1ccc([C@@H]2[C@H](C#N)N(C(=O)Cc3ccccn3)[C@H]2CO)cc1	-1	91	nt	nt	nt	nt	nt
C[C@@H]1CCCCO[C@H](CN(C)S(=O)(=O)c2ccccc2)[C@@H](C)CN([C@H](C)CO)C(=O)c2cc(NC(=O)Nc3ccccc3)ccc2O1	0	20	0	nt	nt	nt	nt
O=C(Nc1ccc(F)cc1)N[C@@H]1CC[C@H](CCn2cc(-c3ccccc3F)nn2)O[C@@H]1CO	2	nt	0	nt	nt	nt	nt
O=C(c1ccncc1)N1CCCCN2[C@H](CO)[C@H](c3ccc(-c4ccccc4)cc3)[C@@H]2C1	-1	119*	nt	82	6	-9	18
Cc1ccc(NC(=O)COc2ccc(C(=O)Nc3ccc(Cl)cc3)cc2)cc1	nt	nt	0	nt	nt	nt	nt
C[C@@H]1CCCCO[C@H](CN(C)Cc2ccc3c(c2)OCO3)[C@@H](C)CN([C@@H](C)CO)C(=O)c2cc(NC(=O)Nc3ccccc3)ccc2O1	-1	68	-2	nt	nt	nt	nt
O=C(CN1C(=O)c2ccccc2C1=O)Nc1ccc(NC(=O)c2ccccc2F)cc1	nt	nt	0	nt	nt	nt	nt
Cc1noc(C)c1NC(=O)Nc1ccc2c(c1)C(=O)N(C)[C@@H]1CC[C@@H](CC(=O)N[C@H]3CCN(Cc4ccccc4)C3)O[C@@H]1CO2	1	107*	nt	-13	-29	-15	0
COc1ccccc1C#Cc1ccc2c(c1)O[C@@H](CN(C)Cc1cncnc1)[C@@H](C)CN([C@H](C)CO)S2(=O)=O	5	84	nt	nt	nt	nt	nt
Cc1cccc(-c2ccc([C@@H]3[C@@H](CO)N4CCCCN(C(=O)c5cccnc5)C[C@@H]34)cc2)c1	-1	100*	nt	32	-7	2	19
Cc1ccc(-c2noc(CN(C(=O)c3ccccc3-c3ccccc3)C(C)C)n2)cc1	nt	nt	0	nt	nt	nt	nt
Cn1c(SCC(=O)c2ccc([N+](=O)[O-])cc2)nnc1-c1cccnc1	nt	nt	0	nt	nt	nt	nt
Cc1ccc(C)c(NC(=O)Cn2cc([N+](=O)[O-])cn2)c1	nt	nt	0	nt	nt	nt	nt
CC(C)CC#Cc1ccc2c(c1)O[C@@H](CN(C)C(=O)NC1CCCC1)[C@H](C)CN([C@@H](C)CO)S2(=O)=O	-1	118*	29	100*	77	19	9
C[C@@H]1CN([C@@H](C)CO)S(=O)(=O)c2ccc(C#CCN(C)C)cc2O[C@H]1CN(C)C(=O)CC1CC1	0	?	-1	97*	85	-5	9
SMILES	KDM4C inh	T cruzi growth-1	IDH1 R132H inh	T cruzi growth-2	T cruzi growth-3	NIH3T3 tox	NIH3T3 tox 2
CN1CCCCN2[C@H](CO)[C@H](c3ccc(C#Cc4ccccc4F)cc3)[C@@H]2C1	-1	9	nt	nt	nt	nt	nt
Cc1cc(C)nc(NS(=O)(=O)c2ccc(NC(=S)NC(=O)c3ccccc3Br)cc2)n1	nt	nt	0	nt	nt	nt	nt
CCOC(=O)c1ccccc1NC(=O)CSc1nc2ccccc2[nH]1	nt	nt	0	nt	nt	nt	nt
C[C@@H]1CN([C@H](C)CO)S(=O)(=O)c2ccc(C#CC3CCCC3)cc2O[C@@H]1CN(C)CC1CC1	0	86	-1	nt	nt	nt	nt
COc1cccc(NC(=O)N(C)C[C@@H]2Oc3ncc(C#Cc4ccc(F)cc4)cc3C(=O)N([C@H](C)CO)C[C@@H]2C)c1	-3	104*	nt	98*	34	26	81*
OC[C@@H]1[C@H](c2ccc(C#CC3CCCC3)cc2)[C@H]2CN(CCC(F)(F)F)CCCCN12	0	101*	nt	89	109*	58*	105*
O=C(Nc1ccc(F)cc1)N1CCCCN2[C@H](CO)[C@H](c3ccc(-c4cccc(F)c4)cc3)[C@@H]2C1	-3	118*	nt	108*	85	17	72*
COc1cccc(S(=O)(=O)N(C)C[C@@H]2Oc3ncc(C#Cc4ccccc4)cc3C(=O)N([C@H](C)CO)C[C@@H]2C)c1	nt	77	0	nt	nt	nt	nt
CC=Cc1ccc2n(c1=O)C[C@H]1[C@H](CO)[C@@H](C(=O)NCCC)[C@@H]2N1C(=O)C1CC1 (mixture of isomers)	0	112*	nt	99*	9	14	20
CC(C)NC(=O)Nc1cccc2c1O[C@H](CN(C)Cc1ccc(Oc3ccccc3)cc1)[C@@H](C)CN([C@H](C)CO)C2=O	6	103*	-2	102*	62	-26	103*
CC(C)(C)C(=O)COc1cccc(NC(=O)c2ccc([N+](=O)[O-])cc2)c1	nt	nt	0	nt	nt	nt	nt
O=C(NCCC(c1ccc(F)cc1)c1ccco1)c1cccs1 (configuration not stated)	nt	nt	0	nt	nt	nt	nt
C[C@H](CO)N1C[C@H](C)[C@H](CN(C)C(=O)Cc2ccncc2)Oc2cc(C#CC3CCCC3)ccc2S1(=O)=O	0	116*	nt	109*	63	34	33*
C[C@@H]1CN([C@@H](C)CO)C(=O)c2cc(NC(=O)c3ccccc3)ccc2O[C@@H](C)CCCCO[C@H]1CN(C)C(=O)CCCN(C)C	-2	47	-1	nt	nt	nt	nt
